# Compound activity from PubChem BioAssay.
# TWEAK-Fn14 inh – inhibitors of TWEAK-Fn14 interaction signaling; TWEAK-stimulated Fn14 reporter cells, luciferase luminescence, 8 h; inhibition, % at 10 µM; 360,000 tested, 2% active; AID 1159606; in the data active means inhibition above about 50%
# CaV13 FRET inh – Primary screen for inhibitors of IQ motif and Ca2+-dependent inactivation inhibitor domain binding in CACNA1D, Förster resonance energy transfer in living cells, …; AID 743397; inhibition, % at 12.3 µM; 340,000 tested, 0.098% active; HEK cells, CFP/YFP FRET ICDI-IQ, plate reader, 10 min; percent FRET-ratio fall versus neutral wells;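 active means mean replicate inhibition of at least 30% and at least 1% of replicates passing that level; inconclusive means only one of the two criteria is met; inactive means neither criterion is met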;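 further: 0% = median of the neutral control wells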
# Xi reactivation – X-chromosome reactivation activator. XiGFP mouse fibroblasts, % GFP-positive cells imaging, 3 d; cells co-treated with 5-aza-dC sensitizer; scaled so ellipticine positive control = 100%. activation, % at 7.58 µM. 360,000 tested, 0.055% active. AID 743238;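 active means mean normalized replicate activation at least 10% and every replicate at or above 10%; inconclusive means only one of the two criteria met; inactive means mean below 10% and not all replicates reach 10%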;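 further: 0% = median of on-plate neutral control wells and 100% = ellipticine 6 µM median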
#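 Schedule: 3 d treatment, 15 min room-temperature fixation; system: 68-5-11 XiGFP fibroblast line; buffer or medium: DMEM plus 5-aza-dC sensitizer; control set: ellipticine 6 µM positive control; compound: one concentration, pinned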
# LGR2 antag – inhibitors of bursicon-induced Drosophila LGR2 receptor cAMP signaling | HEK293 LGR2, CRE-luciferase, bursicon-stimulated, 4 h | inhibition, % at 9.99 µM | 380,000 tested, 0.35% active | AID 720647;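 active means drop in luminescence signal, shown as inhibition above about 50% in the replicate tests, limit read from the data, passing the limit was not always enough; inconclusive means probably only some replicates passing the limit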;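 further: agonist challenge used bursicon conditioned medium at about half maximal strength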
# TROY NFkB inh – TROY signaling inhibition. Q293 LMP1-TROYcd NF-kB luciferase reporter, 4 h. inhibition, % at 10 µM. 360,000 tested, 0.98% active. AID 1347056;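 active means compounds whose plate-normalised and pattern-corrected inhibition of the luciferase reporter signal at the single screening dose is 50% or more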
# * hit, by the source's call; ? = inconclusive; . = no result shown. A selection: hits, their analogues and other compounds. The true share with any hit is near 2%.
SMILES,TWEAK-Fn14 inh,CaV13 FRET inh,Xi reactivation,LGR2 antag,TROY NFkB inh
CC(C)n1nc(C(=O)Oc2ccc(Cl)cc2)c2ccccc2c1=O,51*,-5,0,19,35
COCC(=O)Nc1ccc2c(c1)OC[C@H](C)N(C(=O)c1cccnc1)C[C@@H](C)[C@@H](OC)CN(C)C2=O,.,.,0,-16,.
Cc1c(C(=O)NCc2ccc(Cl)c(Cl)c2)sc(=O)n1Cc1ccc(S(=O)(=O)N(C)C)cc1,67*,12,0,-7,39
Cc1ccc2c(c1)/C(=N/O)CCS2,65*,-5,.,.,-12
COc1cccc(OC)c1C(=O)Nc1nc(-c2ccccc2)cs1,6,16,0,-8,20
COc1ccc(C(=O)Nc2nc3ccccc3s2)c(OC)c1,105*,-4,0,103*,85*
C=CCN1c2ccccc2[C@]23C[C@@H](C(=O)OC)N(C(=O)OCC)C2=NC(C(=O)OC)=C(C(=O)OC)[C@H]13,18,-7,0,2,4
c1ccc(OCCSc2nnc3sc4ccccc4n23)cc1,91*,-6,.,92*,67*
CC(C)Cc1nc2oc3c(NCCCN4CCOCC4)ncnc3c2c2c1CCC2,-54,-5,.,.,6
COc1cc(/C=N/Nc2ccccc2[N+](=O)[O-])cc(OC)c1O,-11,-20,0,-45,-4
O=C1N[C@@H](c2ccccc2)COCc2cnnn2CC[C@@H]1Cc1ccc(C(F)(F)F)cc1,.,.,0,.,.
COc1ccc2c3c(n(C)c2c1)[C@@H](CO)N(CC1CCOCC1)CC31CN(C(=O)c2cccc(F)c2)C1,.,.,0,.,.
O=S(=O)(Nc1cc2nc3ccccc3nc2n1Cc1ccccc1)c1ccc(Cl)cc1,96*,-5,78*,.,49
O=C(O)C1CCCCC1C(=O)Nc1ccc2c(c1)OCCO2 (configuration not stated),83*,.,.,.,69*
Cc1ccc(-c2cn3cccc(C)c3n2)cc1,33,.,0,16,-44
Cc1cc(C(C)(C)C)oc1C(=O)NCCCNC(=O)c1oc(C(C)(C)C)cc1C,74*,.,.,.,.
COc1ccccc1NS(=O)(=O)c1cc(NC(=O)c2ccc(Cl)nc2)ccc1Cl,102*,-5,0,38,72*
CC(=O)OC[C@]12CC[C@H]3[C@@](C)(CC[C@H]4C(C)(C)CCC[C@]34C)[C@@H]1CC(C1=CC(=O)OC1O)O2 (some centres not stated),108*,.,.,.,88*
CCc1ccc(NC(=O)c2cnn3ccccc23)cc1,93*,-7,0,.,53*
c1ccc2[nH]c(CCCCc3nc4ccccc4[nH]3)nc2c1,-5,-3,0,10,12
CC1(C)CC(NC(=O)COc2ccc(Br)cc2Cl)CC(C)(C)N1,22,-10,0,6,12
Cc1cccc(OCc2n(CC(=O)OC3CC(C)CCC3C(C)C)c3ccccc3[n+]2C)c1 (configuration not stated),75*,.,.,.,64*
COc1ccc(N(CC(=O)NCCSc2ccccn2)S(C)(=O)=O)cc1,-1,-9,.,-8,5
CCOc1ccc2nc(Nc3nc(CSc4nnnn4-c4ccccc4)cc(=O)[nH]3)nc(C)c2c1,22,-6,.,.,2
N=c1c2c(ncn1Cc1ccco1)Oc1cc(O)ccc1C2c1ccccc1 (configuration not stated),0,-16,0,3,21
SMILES,TWEAK-Fn14 inh,CaV13 FRET inh,Xi reactivation,LGR2 antag,TROY NFkB inh
CCOC(=O)C(C(=O)OCC)C(Nc1ccc(Br)cc1)c1ccccc1 (configuration not stated),54*,-5,.,.,5
COc1ccc(NS(=O)(=O)c2cc(NC(=O)Cc3cccs3)ccc2C)cc1,94*,-3,0,.,82*
C/C=C/c1ccc2c(c1)O[C@@H](CN(C)C(=O)Nc1cccc(F)c1)[C@H](C)CN([C@@H](C)CO)S2(=O)=O,.,.,0,-9,.
CC(=O)N1CC=CC1(CC(C)C)C(=O)NCCN1CCOCC1 (configuration not stated),83*,-7,0,-46,-49
Cc1ccsc1/C=N/Nc1cccc(C(=O)O)c1,32,-19,0,88*,-67
Fc1ccccc1/C=N/n1cc(-c2ccccc2)[nH]c1=S,-1,-2,0,-34,23
NC(=O)c1cccc(-c2cnc(N)c(C(=O)c3cccnc3)n2)c1,84*,.,.,.,51*
O=C(CSc1ncccc1-c1nc2ccccc2[nH]1)N1CCc2ccccc21,67*,-5,0,-21,62*
C[C@@H]1CN([C@@H](C)CO)S(=O)(=O)c2ccc(C#CC3CC3)cc2O[C@H]1CN(C)C(=O)Nc1cc(F)ccc1F,.,.,-1,8,.
CS(=O)(=O)c1sc(C#N)c2c1C(=O)CC(c1ccccc1)C2 (configuration not stated),64*,-13,5,58*,80*
CC(C)c1ccc(-c2noc(C3CCCN(C(=O)c4ccc(F)cc4F)C3)n2)cc1 (configuration not stated),52*,-4,.,.,27
C[C@H](CO)N1C[C@H](C)[C@H](CN(C)C(=O)c2ccc(F)cc2)Oc2cc(-c3cccc(C#N)c3)ccc2S1(=O)=O,.,.,-1,-23,.
CN(C)c1ccc(/C=N/N=C2/NC(=O)/C(=C/c3ccc([N+](=O)[O-])cc3)S2)cc1,60*,.,.,.,33
COc1ccc(/C(N)=N/OC(=O)CN(C)S(=O)(=O)c2ccc(C)cc2)cc1,68*,3,0,9,17
CC[C@@H]1C/C=C\C[C@@H](C(C)C)NC(=O)CCC(=O)N1,.,.,0,.,.
O=C(c1cnccn1)N1CC2(C1)[C@@H](c1ccccc1)[C@@H](CO)N2C(=O)c1ccccc1,.,.,0,-1,.
CC(C)OCCCNC(=O)c1c(N)n(/N=C/c2ccccn2)c2nc3ccccc3nc12,35,-8,.,.,-16
CN(C)c1ccc(-c2nc3ccccn3c2/N=C/c2ccc(Br)cc2)cc1,65*,-3,0,?,22
C[C@@H]1CN(C)C(=O)c2cccc(NS(C)(=O)=O)c2O[C@H]1CN(C)S(C)(=O)=O,.,.,0,.,.
CC1=CC(=C2C(=O)c3ccccc3C2=O)C=C(C)N1Cc1ccco1,1,-5,0,-56,2
CC(C)NC(=O)N[C@@H]1C=C[C@@H](CC(=O)NCc2ccc(Oc3ccccc3)cc2)O[C@@H]1CO,.,.,0,-10,.
CS(=O)(=O)c1ccc(-c2cn3cc(C(=O)O)ccc3n2)cc1,15,6,0,77*,-16
COc1cc(/C=C/[N+](=O)[O-])ccc1OC(=O)c1cc2ccccc2oc1=O,20,-21,0,.,53*
CN(C)S(=O)(=O)c1cccc(NC(=O)C2Cc3ccccc3CN2C(=O)c2ccco2)c1 (configuration not stated),6,-7,0,-83,-12
CC(=O)N1CCc2cc(S(=O)(=O)NC(CC(C)C)C(=O)Nc3ccc4c(c3)OCCO4)ccc21 (configuration not stated),57*,.,.,.,8
CCCNC(=O)N1C[C@@H](O)COC[C@@H]2O[C@H](CC(=O)NCc3ccc(Cl)c(Cl)c3)CC[C@H]21,.,.,0,20,.
Cc1cc(C(C)(C)C)oc1C(=O)OCC(=O)NC1CCCCC1,-7,-6,-1,-15,-7
